Paper PMC2910176 (Food and chemical toxicology : an international journal …, 2010)

Tests used:
[1] = test system: cancer cell lines HepG2, MCF-7 and MDA-MB-231; experiment: Anti-proliferative activity in cancer cell lines; type: cell-based, human; conditions: dose-dependent, three cancer cell lines
[2] = test system: human peripheral blood mononuclear cells (PBMC); conditions: ref Yadav et al., 2005; cited from earlier work
[3] = test system: human peripheral blood mononuclear cells (PBMC); conditions: ref Yadav et al., 2005; cited from earlier work; remark: listed apart in the source
HepG2 = experiment: MTT cell viability assay in HepG2; type: cell-based, human; conditions: for Concentration producing 50% growth inhibition (IC50): HepG2, 48 hours, MTT
MCF-7 = experiment: MTT cell viability assay in MCF-7; type: cell-based, human; conditions: for Concentration producing 50% growth inhibition (IC50): MCF-7, 48 hours, MTT
MDA-MB-231 = experiment: MTT cell viability assay in MDA-MB-231; type: cell-based, human; conditions: for Concentration producing 50% growth inhibition (IC50): MDA-MB-231, 48 hours, MTT
Hs-68 = experiment: MTT cell viability assay in normal skin fibroblasts Hs-68; type: cell-based, human; conditions: for inhibition of cell proliferation in human normal skin fibroblasts: 3.125–25 μg/ml; for Concentration producing 50% growth inhibition (IC50): Hs-68 normal skin fibroblasts, 48 hours, MTT
MDA-MB-231 cells [4] = experiment: Cell cycle analysis; type: cell-based, human; conditions: MDA-MB-231, after treatment
How it was run: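 MDA-MB-231 cells (3 × 10^5/well, 6-well) were plated overnight and then treated with test compound (30–45 μg/ml). They were fixed in 70% v/v ethanol at 4°C overnight and stained with PI (20 μg/ml) plus RNase A (10 μg/ml) for 30 min at 37°C in the dark. Flow cytometry collected 10,000 cells per sample, and cell cycle and apoptotic peaks were modelled; n=3.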

MDA-MB-231 cells [5] = experiment: DNA fragmentation assay; type: cell-based, human; conditions: MDA-MB-231, 24 and 48 hours
How it was run: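 MDA-MB-231 cells (1 × 10^6) were attached for 24 h in 100 mm dishes, then given test compound (40–80 μg/ml) or 0.4% v/v ethanol for 24 or 48 h. Lysis was 15 min at 37°C in 200 mM Tris-HCl, 100 mM EDTA, 1% SDS, pH 8.3. RNase A, then proteinase K, each ran 90 min at 56°C, followed by ethanol/sodium acetate precipitation. DNA ran on 1.5% agarose with ethidium bromide beside a 100 bp marker; n=3.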

MDA-MB-231 cells [6] = experiment: Annexin V-FITC/PI staining assay; type: cell-based, human; conditions: MDA-MB-231, 24 hours
How it was run: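 MDA-MB-231 cells (3 × 10^5/well) were exposed to test compound at various concentrations for 24 h. They were washed twice in 1X binding buffer, then labelled with annexin-V FITC plus PI for 15 min at room temperature in the dark, and analysed by flow cytometry. Annexin-V+ PI− (lower right quadrant) was taken as early apoptosis. Three independent experiments were run.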

MDA-MB-231 cells [7] = experiment: Western blot analysis of apoptosis and proliferation proteins; type: cell-based, human; conditions: MDA-MB-231, 40 or 60 μg/ml
How it was run: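 MDA-MB-231 cells (1 × 10^6) were treated with test compound (40 or 60 μg/ml) or 0.4% v/v ethanol for 24 or 48 h. Lysis used 2% SDS, 10% glycerol, […] Tris-HCl, pH 6.8, on ice, then 95°C for 10 min. Lysates ran on 12% SDS-PAGE onto PVDF and were blocked in 5% milk/TBST. Primaries (overnight) were Bcl-2 and procaspases-3/-8 at 1:100 and cyclin D at 1:200; the β-actin loading control was 1:2000. HRP secondary was used with ECL; three independent experiments.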

[8] = test system: human peripheral blood mononuclear cells (PBMC); experiment: PBMC proliferation; type: cell-based; conditions: 72 hours, with polymyxin B; α-turmerone 10 or 15 μg/ml, ar-turmerone 5-15 μg/ml
How it was run: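 PHA-activated PBMC (PHA 10 μg/ml final; polymyxin B 10 μg/ml present to bind LPS) were incubated 72 h with test compound at 5, 10 or 15 μg/ml, with matched vehicle. [methyl-3H]-thymidine (0.5 μCi/well) was added for the final 6 h. Cells were harvested onto glass-fibre filters for scintillation counting. Results are % cpm relative to untreated control, mean of 8 donors.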

[9] = test system: human peripheral blood mononuclear cells (PBMC); experiment: Cytokine production by PBMC; type: cell-based; conditions: for TNF-α production in PHA-activated PBMC / IFN-γ production in PHA-activated PBMC / IL-2 production in PHA-activated PBMC: 24 hours; for TNF-α production in PHA-activated PBMC: 10 and 15 μg/ml; for IFN-γ production in PHA-activated PBMC / IL-2 production in PHA-activated PBMC: data not shown
How it was run: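 PBMC came from buffy coat by Ficoll density separation, with ≥95% trypan-blue viability, at 4 × 10^5/well. Resting or PHA-activated (10 μg/ml final) cells received test compound at 5, 10 or 15 μg/ml, with matched vehicle, for 24 h. Supernatants were recovered by centrifugation (300×g), stored at −80°C and assayed for IL-2, IFN-γ and TNF-α by ELISA. There were 8 donors, four wells each, reported as mean + SD; the statistic was an unpaired t-test versus control.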

Row | Compound | proliferation of cancer cells [1] | Concentration producing 50% growth inhibition (IC50) (HepG2) | Concentration producing 50% growth inhibition (IC50) (MCF-7) | Concentration producing 50% growth inhibition (IC50) (MDA-MB-231) | inhibition of cell proliferation in human normal skin fibroblasts (Hs-68) | Concentration producing 50% growth inhibition (IC50) (Hs-68) | proliferation of PHA-activated PBMC [8] | TNF-α production in PHA-activated PBMC [9] | IFN-γ production in PHA-activated PBMC [9] | IL-2 production in PHA-activated PBMC [9] | other results
1 | COc1cc(/C=C/C(=O)CC(=O)/C=C/c2ccc(O)c(OC)c2)ccc1O [Curcumin, curcumin] | significantly inhibited |  |  |  |  |  |  |  |  |  | PHA-induced proliferation in PBMC [2]: inhibited; IL-2 production in PBMC (PHA-induced) [3]: inhibited
2 | CC(C)=CC(=O)CC(C)C1C=CC(C)=CC1 (stereo not drawn) [α-turmerone] | significantly inhibited | 32.9 µg/mL | 41.8 µg/mL | 30.2 µg/mL | did not induce any significant inhibition | >100 µg/mL | significantly stimulate | significantly increased | neither α-turmerone (AL) nor ar-turmerone (AR) further altered | neither α-turmerone (AL) nor ar-turmerone (AR) further altered | inhibition of cell proliferation compared to the control (HepG2; HepG2, 50 μg/ml, 48 hours): ~70%; inhibition of cell proliferation compared to the control (MCF-7; MCF-7, 50 μg/ml, 48 hours): ~70%; inhibition of cell proliferation compared to the control (MDA-MB-231; MDA-MB-231, 50 μg/ml, 48 hours): ~70%; cell cycle arrest (MDA-MB-231 cells [4]): no arrest at any phase of the cell cycle; DNA fragmentation (MDA-MB-231 cells [5]): detected; proportion of early apoptosis cells (Annexin V-FITC positive and PI negative) (MDA-MB-231 cells [6]): increased with the concentrations; Bcl-2 expression (MDA-MB-231 cells [7]): slightly down-regulated; cleaved PARP (MDA-MB-231 cells [7]): observed; expression level of pro-caspase-3 (MDA-MB-231 cells [7]): significantly decreased; expression level of pro-caspase-8 (MDA-MB-231 cells [7]): significantly decreased; expression of cyclin D1 (MDA-MB-231 cells [7]): significantly decreased; proteolytic cleavage of pro-caspase-9 (fragments p35 and p37) (MDA-MB-231 cells [7]): observed
3 | O=C(/C=C/c1ccc(O)cc1)CC(=O)/C=C/c1ccc(O)cc1 [Bisdemethoxycurcumin, bisdemethoxycurcumin] | significantly inhibited |  |  |  | did not induce any significant inhibition |  |  |  |  |  | 
4 | CC(C)=CC(=O)C[C@H](C)c1ccc(C)cc1 [ar-turmerone] |  | >100 µg/mL | >100 µg/mL | >100 µg/mL | did not induce any significant inhibition | >100 µg/mL | significantly stimulate | significantly increased | neither α-turmerone (AL) nor ar-turmerone (AR) further altered | neither α-turmerone (AL) nor ar-turmerone (AR) further altered | IFN-γ production in resting PBMC ([9]; 24 hours, 5, 10 or 15 μg/ml): significantly increased; IL-2 production in resting PBMC ([9]; 24 hours, 5, 10 or 15 μg/ml): significantly increased; TNF-α production in resting PBMC ([9]; 24 hours, 5, 10 or 15 μg/ml): significantly increased
5 | COc1cc(/C=C/C(O)=C/C(=O)/C=C/c2ccc(O)cc2)ccc1O [Demethoxycurcumin, demethoxycurcumin] | significantly inhibited |  |  |  | did not induce any significant inhibition |  |  |  |  |  | 
